Laboratory results reported in article PMC2651159 (Bioorganic & medicinal chemistry letters, 2008).

Tests used:
ChTS-DHFR [1] = biological target: T1, ChTS-DHFR (Cryptosporidium hominis, UniProt A0A0S4TER9); assay: Steady-state spectroscopic enzyme inhibition assay; format: biochemical; conditions: for Potency against ChTS-DHFR relative to FMN (in words): among the 50 compounds tested
T. gondii TS-DHFR = biological target: T2, T. gondii TS-DHFR (Toxoplasma gondii, UniProt Q07422); assay: Enzyme inhibition assay, T. gondii TS-DHFR; format: biochemical
T2 sequence (Q07422 1-610): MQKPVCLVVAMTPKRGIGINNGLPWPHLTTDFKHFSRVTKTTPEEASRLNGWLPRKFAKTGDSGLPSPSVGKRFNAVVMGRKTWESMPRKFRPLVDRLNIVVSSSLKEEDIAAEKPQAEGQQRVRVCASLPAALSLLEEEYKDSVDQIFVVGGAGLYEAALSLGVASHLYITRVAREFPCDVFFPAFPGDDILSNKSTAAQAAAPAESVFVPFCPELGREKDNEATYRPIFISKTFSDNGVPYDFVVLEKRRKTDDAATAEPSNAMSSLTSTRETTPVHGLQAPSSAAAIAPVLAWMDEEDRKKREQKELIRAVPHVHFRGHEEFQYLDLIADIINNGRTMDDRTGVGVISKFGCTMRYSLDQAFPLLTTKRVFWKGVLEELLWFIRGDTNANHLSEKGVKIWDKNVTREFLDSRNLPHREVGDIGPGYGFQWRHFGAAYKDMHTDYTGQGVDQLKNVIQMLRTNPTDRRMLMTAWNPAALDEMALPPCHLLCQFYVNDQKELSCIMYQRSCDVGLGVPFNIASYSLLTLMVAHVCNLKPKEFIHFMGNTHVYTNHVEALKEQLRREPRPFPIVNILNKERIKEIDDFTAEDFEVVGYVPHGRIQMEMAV
Method in brief: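 IC50 determined for the test compound against T. gondii TS-DHFR. Enzyme and ligand concentrations were the same as in parallel runs on C. hominis TS-DHFR, human DHFR and human TS. Values are averages of at least three independent experiments.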

TS reaction of ChTS-DHFR = assay: Inhibition of the TS reaction alone; format: biochemical, Cryptosporidium hominis; conditions: 300 μM FMN
DHFR of ChTS-DHFR [2] = assay: Steady-state competition assay; format: biochemical, Cryptosporidium hominis
DHFR of ChTS-DHFR [3] = assay: DHFR single-enzyme turnover; format: biochemical, Cryptosporidium hominis; conditions: enzyme in five-fold excess of H2F
ChTS-DHFR [4] = biological target: T1, ChTS-DHFR; assay: Pre-steady-state burst amplitude dose response; format: binding; conditions: substrate in slight excess over enzyme
Method in brief: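 Pre-steady-state kinetics of the DHFR step were observed on the millisecond time scale, with H2F substrate in slight excess over ChTS-DHFR. Burst amplitude was recorded across a dose series of test compound. Amplitude versus concentration was fit to a hyperbolic curve to derive a dissociation constant (Kd).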

ChTS-DHFR R190G mutant = assay: Inhibition of mutant ChTS-DHFR R190G; format: biochemical, Cryptosporidium hominis; conditions: preliminary analysis
[5] = system: Cryptosporidium parasite growth; conditions: cited from earlier work

**Q.** With `CC(=O)N[C@@H]1[C@@H](O)[C@H](O[C@@H]2O[C@H](CO)[C@@H](O)[C@H](O)[C@H]2NC(C)=O)[C@@H](CO)O[C@H]1O` [Chitodextrin] as the molecule, how does the IC50 (ChTS-DHFR [1]) read?
**A.** > 500 µM

**Q.** Which IC50 (ChTS-DHFR [1]) does the source give for `C[C@H]1O[C@@H](O[C@H]2[C@@H](O)C[C@H](O[C@H]3[C@@H](O)C[C@H](O[C@H]4CC[C@@]5(C)[C@H](CC[C@@H]6[C@@H]5C[C@@H](O)[C@]5(C)[C@@H](C7=CC(=O)OC7)CC[C@]65O)C4)O[C@@H]3C)O[C@@H]2C)C[C@H](O)[C@@H]1O` [Digoxin, reference compound] here?
**A.** > 500 µM

**Q.** Which results are given for `Cc1cc2nc3c(=O)[nH]c(=O)nc-3n(C[C@H](O)[C@H](O)[C@H](O)COP(=O)(O)O)c2cc1C` [FMN, Flavin mononucleotide]?
**A.** Change in IC50 on varying enzyme concentration (ChTS-DHFR [1]; enzyme concentration varied from 80 to 250 nM): no resulting change; Inhibition of TS-DHFR from Toxoplasma gondii (in words) (T. gondii TS-DHFR): did not inhibit; Inhibition of the TS reaction alone (TS reaction of ChTS-DHFR): little inhibition; Mode of inhibition with respect to H2folate (DHFR of ChTS-DHFR [2]; 200 μM FMN): noncompetitive (mixed); Mode of inhibition with respect to NADPH (DHFR of ChTS-DHFR [2]; 200 μM FMN): uncompetitive; Vmax, H2F varied (DHFR of ChTS-DHFR [2]; in the presence of 200 μM FMN (no inhibitor: 2.35 ± 0.04)): 1.8 ± 0.1 µmol/min; Vmax, NADPH varied (DHFR of ChTS-DHFR [2]; in the presence of 200 μM FMN (no inhibitor: 2.37 ± 0.03)): 1.77 ± 0.01 µmol/min; Effect on rate of chemistry, DHFR single turnover (DHFR of ChTS-DHFR [3]; 500 μM FMN): no decrease; Effect on amplitude of the single-turnover plot (DHFR of ChTS-DHFR [3]): dose-dependent decrease; Effect on DHFR burst amplitude (ChTS-DHFR [4]): dose-dependent decrease; Inhibitory effect on R190G mutant less than that against WT ChTS-DHFR (ChTS-DHFR R190G mutant): approximately 20%

**Q.** Which IC50 (ChTS-DHFR [1]) does the source give for `CC(=O)N1CCN(c2ccc(OCC3COC(Cn4ccnc4)(c4ccc(Cl)cc4Cl)O3)cc2)CC1` (stereo not drawn) [Ketoconazole, reference compound] here?
**A.** > 500 µM

**Q.** Which IC50 (ChTS-DHFR [1]) does the source give for `COc1cccc2c1C(=O)C1=C(C2=O)C(O)C2=C(C1O)[C@@H](C[C@@H]1C[C@H](N)[C@@H](O)[C@H](C)O1)C[C@@](O)(/C(C)=N/NC(=O)c1ccccc1)C2` (stereo partly drawn) [Rubidazone] here?
**A.** > 500 µM

**Q.** With `COC1=C(N)C(=O)c2nc(-c3nc(C(=O)O)c(C)c(-c4ccc(OC)c(OC)c4O)c3N)ccc2C1=O` [Streptonigrin] as the molecule, how does the “Potency against ChTS-DHFR relative to FMN (in words)” value (ChTS-DHFR [1]) read?
**A.** comparable potency

**Q.** Which “Concentration range inhibiting parasite growth” value [5] does the source give for `CC(=O)Oc1ccccc1C(=O)Nc1ncc([N+](=O)[O-])s1` [nitazoxanide] here?
**A.** 1 to 40 µM

**Q.** Which “Potency against ChTS-DHFR relative to FMN (in words)” value (ChTS-DHFR [1]) does the source give for `Cc1cc2nc3c(=O)[nH]c(=O)nc-3n(C[C@H](O)[C@H](O)[C@H](O)CO)c2cc1C` [riboflavin] here?
**A.** comparable potency
